Hep lipid drop: modulators of hepatic lipid droplet formation | AML12 mouse hepatocytes, oleate lipid droplets, BODIPY imaging | inhibition, % at 6.5 µM | 240,000 compounds, 0.4% hits;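 active means lipid droplet intensity inhibited by at least 50%, with more than 500 cells counted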
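Test system: AML12 hepatocytes (mouse); reagent: oleate loading, 100 µM; dosing: one dose, 6.5 µM compound; incubation: overnight exposure; signal: fluorescence imaging, 20x objective, two fields per well; read-out basis: % inhibition of corrected integrated BODIPY droplet signal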
aDG glyco act: increases alpha dystroglycan glycosylation | activation, % at 10 µM | 360,000 compounds, 0.22% hits | Pro5-aDG cells, alpha-DG glycosylation AlphaScreen (IIH6); 0% Pro5, 100% B10-LARGE cell signal;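 active means activation of at least 8% versus controls, or a plate z-score of at least 8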;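 further: Pro5 are CHO cells carrying HIG-tagged alpha-DG that lacks glycosylation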
MPTP block: permeability transition pore inhibition | isolated mouse mitochondria, Ca2+ swelling absorbance, 30 min | inhibition, % at 10 µM | 360,000 compounds, 1.4% hits | AID 602449;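 active means inhibition of 50% or more, scaled per plate between neutral and stimulator controls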;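 further: 0% = DMSO wells given calcium and 100% = 1 mM EGTA wells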
ADAM17 inh: inhibitors of human ADAM17; P78536; recombinant ADAM17, EDANS/DABCYL FRET peptide cleavage; inhibition, % at 6.95 µM; 370,000 compounds, 0.83% hits;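 active means inhibition above the mean of compounds lying between control limits plus 3 SD, set per campaign, cut at about 8.5% in these data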;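 further: 0% = DMSO-only wells as the low control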
Target sequence (P78536 215-824 limits assumed): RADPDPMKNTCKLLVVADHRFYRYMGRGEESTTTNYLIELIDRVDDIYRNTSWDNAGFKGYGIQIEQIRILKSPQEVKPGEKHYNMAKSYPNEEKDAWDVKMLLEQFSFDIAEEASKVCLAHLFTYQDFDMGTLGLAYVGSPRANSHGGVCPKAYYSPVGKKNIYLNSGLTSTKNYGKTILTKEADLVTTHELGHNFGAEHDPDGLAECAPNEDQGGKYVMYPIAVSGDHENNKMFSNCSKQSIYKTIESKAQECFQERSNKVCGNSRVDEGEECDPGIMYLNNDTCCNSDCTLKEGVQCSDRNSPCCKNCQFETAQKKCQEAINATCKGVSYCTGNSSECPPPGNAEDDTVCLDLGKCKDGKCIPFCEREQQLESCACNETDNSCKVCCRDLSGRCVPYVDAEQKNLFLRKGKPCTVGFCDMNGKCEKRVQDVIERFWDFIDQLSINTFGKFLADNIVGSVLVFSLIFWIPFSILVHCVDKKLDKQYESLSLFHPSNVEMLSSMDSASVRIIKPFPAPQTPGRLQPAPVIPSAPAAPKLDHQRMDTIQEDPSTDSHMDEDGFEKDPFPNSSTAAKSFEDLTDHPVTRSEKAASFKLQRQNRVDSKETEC
V-ATPase pHluor: yeast V-ATPase proton transport regulation by pHLuorin; S. cerevisiae, pHLuorin cytosolic pH fluorescence; response, % at 10 µM; 350,000 compounds, 0.37% hits; in the data active means response mostly above about 7.3%, no sharp cut-off; inactive means mostly below about 5.4%; further: actives read high
ADAM10 inh: ADAM10 inhibition, QFRET primary screen; inhibition, % at 7 µM; O14672; 370,000 compounds, 0.62% hits; recombinant ADAM10, EDANS/DABCYL FRET peptide cleavage, 3 h;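 active means inhibition above a per-campaign cutoff equal to the mean of compounds falling between control-based bounds plus 3 SD, cut at about 20% in these data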;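 further: 0% = DMSO wells while the 100% control is not disclosed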
ADAM10 ctr: inhibits human ADAM10 in ADAM17 exosite counter-screen; inhibition, % at 6.95 µM; AID 743256; 2,900 compounds, 47% hits; shares compounds with ADAM17 inh; recombinant ADAM10, EDANS/DABCYL FRET peptide cleavage, 3 h;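 active means mean inhibition over the triplicate runs exceeds the activity threshold set in the earlier primary screen, cut at about 20% in these data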;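 further: 0% = DMSO wells and 100% = marimastat wells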
ADAM17 confirm: human ADAM17 inhibition, confirmation. shares compounds with ADAM17 inh. recombinant ADAM17, EDANS/DABCYL QFRET peptide cleavage. inhibition, % at 6.95 µM. 2,900 compounds, 65% hits. AID 743257;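 active means mean inhibition across replicates above the hit cutoff set in the primary screen, cut at about 8.5% in these data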;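 further: 0% = DMSO wells and 100% = marimastat wells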
Active calls of the source: *. The list is not random: actives were taken first. Their share in the collection is about 3.1%.

Cc1c(Cl)cccc1NC(=O)CN1CCC(C(O)(c2ccccc2)c2ccccc2)CC1 was read as aDG glyco act 0.6, MPTP block 1.4, ADAM17 inh 8.8*, V-ATPase pHluor 1.7, ADAM10 inh 12.5, ADAM10 ctr 30.1* and ADAM17 confirm 16.5*.
Screening COc1ccc(C2/C=C\CN(C(=O)c3ccccc3)[C@H](Cc3ccccc3)C(=O)N2Cc2ccc(F)cc2)cc1 (stereo partly specified) returned Hep lipid drop -3.7, aDG glyco act 0.1, MPTP block -0.4, ADAM17 inh 11.2*, V-ATPase pHluor -4.0, ADAM10 inh 12.9, ADAM10 ctr 21.2* and ADAM17 confirm 10.6*.
`COc1ccc(S(=O)(=O)NN(C)c2ncc(C(F)(F)F)cc2Cl)cc1` gave Hep lipid drop -4.2, aDG glyco act -0.4, MPTP block 0.8, ADAM17 inh 9.4*, V-ATPase pHluor 4.3, ADAM10 inh -7.6, ADAM10 ctr 7.5 and ADAM17 confirm 6.1.
Screening Cc1ccc([N+](=O)[O-])cc1S(=O)(=O)Nc1cccc(S(=O)(=O)Nc2ccccc2C(=O)O)c1 returned aDG glyco act -0.2, MPTP block -2.4, ADAM17 inh 2.7, V-ATPase pHluor -2.3 and ADAM10 inh 4.2.
For CC1(C(=O)NS(=O)(=O)Cc2ccccc2)CCN1C(=O)C1(c2ccc(Cl)cc2)CC1 (stereo unspecified) the results were aDG glyco act 0.1, MPTP block -0.1, ADAM17 inh 9.6*, ADAM10 inh 14.1, ADAM10 ctr -5.3 and ADAM17 confirm -0.1.
COc1c(S(=O)(=O)N2CCN(c3ccc(F)cc3)CC2)ccc(Cl)c1Cl was read as Hep lipid drop 15.9, aDG glyco act -0.1, MPTP block 7.0, ADAM17 inh 9.7*, V-ATPase pHluor -4.2, ADAM10 inh 16.0, ADAM10 ctr 21.9* and ADAM17 confirm 14.2*.
COc1ccc(C(=O)C2(C(=O)NC3CCCC3)CC(c3ccccc3C(F)(F)F)=NO2)cc1 (stereo unspecified) was read as ADAM17 inh 2.2 and ADAM10 inh 6.6.
Screening Cc1nn(-c2ccccc2)c(C)c1/C=N\NC(=O)CSc1nc2ccccc2n1Cc1ccc(Cl)cc1 returned ADAM17 inh 6.2 and ADAM10 inh 12.7.
`Cc1ccc(-c2nnc(SCC(=O)Nc3ccc(F)cc3F)n2Cc2ccco2)cc1` gave ADAM17 inh -2.3 and ADAM10 inh -9.5.
Screening CCc1cc(-c2nnn(CCC3COCCO3)c2CC)ccc1-c1cn(CCc2c[nH]c3ccccc23)nn1 (stereo unspecified) returned aDG glyco act 0.6, MPTP block 0.5, ADAM17 inh 8.6*, V-ATPase pHluor 1.7, ADAM10 inh -0.7, ADAM10 ctr 15.3 and ADAM17 confirm 9.4*.
CCCCOc1ccc(NC(=O)CN2CCN(Cc3ccccc3)CC2)cc1 was read as Hep lipid drop 14.4, aDG glyco act 0.3, MPTP block 0.1, ADAM17 inh 8.8*, V-ATPase pHluor 1.0, ADAM10 inh 14.4, ADAM10 ctr -1.9 and ADAM17 confirm 3.8.
Screening Cc1ccccc1CN1CCCCC(NC(=O)c2ccc(COc3ccccc3)cc2)C1=O (stereo unspecified) returned ADAM17 inh 0.9 and ADAM10 inh 4.7.
Cc1occc1-c1nnc(SCC(=O)N2CCN(c3ncccn3)CC2)n1-c1ccccc1 was read as ADAM17 inh -3.1 and ADAM10 inh -20.9.
Screening CC(=O)N(C)c1ccc(N=Nc2c(C)[nH]n(C(N)=S)c2=O)cc1 returned Hep lipid drop 2.9, aDG glyco act -0.4, MPTP block 0.6, ADAM17 inh 2.2, V-ATPase pHluor -0.6 and ADAM10 inh 9.9.
Screening C=CCN1[C@@H](Cc2ccccc2)COc2cc(F)ccc2S1(=O)=O returned ADAM17 inh -4.6 and ADAM10 inh -3.9.
Screening CC(C)C(NC(=O)CNC(=O)OC(C)(C)C)C(=O)NCc1ccccc1 (stereo unspecified) returned aDG glyco act 0.1, MPTP block -0.5, ADAM17 inh -0.2 and ADAM10 inh -8.7.
For O=C(COc1ccc(F)c(Cl)c1)N[C@H]1CCCN(CC2CC2)C1 the results were ADAM17 inh -1.5 and ADAM10 inh 1.1.
CCOC(=O)/C(C#N)=C1\Nc2ccccc2N=C1N(CC(C)C)CC(C)C was read as Hep lipid drop 15.2, aDG glyco act -0.5, MPTP block 2.6, ADAM17 inh -9.2, V-ATPase pHluor -4.1 and ADAM10 inh -26.3.
`Cc1ccc(S(=O)(=O)NCC(c2ccco2)N2CCc3ccccc32)cc1` (stereo unspecified) gave aDG glyco act -0.2, MPTP block -0.1, ADAM17 inh 5.0, V-ATPase pHluor 7.0 and ADAM10 inh 4.1.
Screening O=C(O)C(Cc1ccnc2ccccc12)=NO returned aDG glyco act -0.1, MPTP block -2.6, ADAM17 inh -5.7, V-ATPase pHluor 0.7 and ADAM10 inh -8.0.
Screening COc1ccc(CCNC(=O)C2CC(c3ccccc3C(F)(F)F)=NO2)cc1 (stereo unspecified) returned Hep lipid drop 21.8, aDG glyco act 0.2, MPTP block -1.0, ADAM17 inh -4.8, V-ATPase pHluor -2.9 and ADAM10 inh -4.8.
For CCC(C)(C)n1nnnc1C(c1ccc(C)cc1)N(Cc1ccco1)Cc1cccs1 (stereo unspecified) the results were Hep lipid drop -59.4, aDG glyco act 0.1, MPTP block 0.5, ADAM17 inh 9.4*, V-ATPase pHluor -0.1, ADAM10 inh 12.7, ADAM10 ctr 6.8 and ADAM17 confirm 5.4.
Screening COc1ccc2c(Cl)c(-c3nnc(SCC(N)=O)n3C)sc2c1 returned Hep lipid drop -22.5, aDG glyco act 1.4, MPTP block -1.1, ADAM17 inh 2.0, V-ATPase pHluor 3.6 and ADAM10 inh -7.5.
CNS(=O)(=O)c1cccc(C(=O)OCC(=O)Nc2nc(OC)cc(OC)n2)c1 was read as aDG glyco act -0.1, MPTP block 0.3, ADAM17 inh -5.5, V-ATPase pHluor -0.4 and ADAM10 inh -2.9.
For COc1ccc(NS(=O)(=O)c2cc(OC)ccc2NC(=O)c2cc(C)oc2C)cc1 the results were aDG glyco act 0.0, MPTP block -3.5, ADAM17 inh 8.8*, V-ATPase pHluor 3.1, ADAM10 inh 15.2, ADAM10 ctr 2.5 and ADAM17 confirm 6.2.
Screening Cc1cc(Cl)ccc1OCC(=O)N1CCCN(C(=O)COc2ccc(Cl)cc2C)CC1 returned Hep lipid drop -14.3, aDG glyco act 0.7, MPTP block -13.4, ADAM17 inh 9.5*, V-ATPase pHluor 0.5, ADAM10 inh 14.4, ADAM10 ctr 25.5* and ADAM17 confirm 13.9*.

Source: PubChem BioAssay (several laboratories)
